Measurements: publication PMC2966122 (The Journal of Biological Chemistry, 2010)
Each block holds one molecule with its values, some of them ahead of it.

Legend:
[1] = Glycan array binding of FITC-labeled galectins; conditions: for Affinity for sialylated (and sulfated) galactosides on the array: site B; for Glycans bound on the array (overall): all glycans of the array; for Glycans bound on the array: 200 μg/ml galectin
In short: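 The printed array carries 406 glycans, six spots each, on NHS-activated glass. FITC-galectins at 200 μg/ml in Tris-buffered saline pH 7.4 (2 mM CaCl2, 2 mM MgCl2, 1% BSA, 0.05% Tween 20) were incubated 60 min at room temperature in the dark under a coverslip, then washed and dried. Slides were scanned at 488 nm and read as RFU (ceiling 40,000). Highest and lowest spots were dropped and the remaining four averaged.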

Fluorescence anisotropy = format: binding; conditions: for Affinity for 3-sialylated galactosides: probes 6–9 (6–8 for Xenopus); for Affinity for 3-sialylated galactosides / Affinity for GlcNAcβ1–3-substituted galactosides: relative to human wild type galectin-3; for Affinity for GlcNAcβ1–3-substituted galactosides: probes 9–15; for Binding to glycans where LacNAc or Galβ1–3GlcNAc is likely in site C-D: e.g. probes 2, 3, 7 and 8
In short: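 Equilibrium fluorescence anisotropy with 0.1 μM fluorescein-tagged saccharide probe (15 probes) titrated with 0.05–80 μM lactose-freed galectin. Read at room temperature and after incubation on ice (about 4 °C), ex 485/em 520 nm. Kd derived from the binding curve using probe-alone (A0) and saturated (Amax) anisotropy, with Amax extrapolated for partial curves. Not detected if anisotropy stayed ≤50 mA at 50 μM galectin.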

SKBR3 cells = assay: Localization of EGFP-galectin-3 and mutants in transfected cells; format: cell-based, human; conditions: EGFP fusion protein; for Entry into vesicles: stably transfected
In short: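 SKBR3 breast cancer cells were Lipofectamine-transfected with pEGFP-C1 EGFP-galectin-3 constructs and grown in RPMI 1640/10% FBS with 1 mg/ml G418 for ≥2 weeks to obtain stable lines. Cells were grown 1–2 days on coverslips, fixed in 4% paraformaldehyde, mounted with DAPI and viewed by epifluorescence microscopy. Fluorescent vesicles (dots) per cell were counted in 300 cells per construct.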

[2] = tested on: intracellular anti-apoptotic effect; conditions: cited from earlier work
[3] = tested on: N-Ras to K-Ras activation; conditions: cited from earlier work
TNFα-primed neutrophils = assay: NADPH oxidase activation of TNFα-primed neutrophils; format: cell-based, human; conditions: for Activation of primed neutrophils (release of oxygen radicals): dose response relative to wild type galectin-3 run in parallel, up to 3.5 μM
In short: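 Human neutrophils (1 × 10^7/ml) were primed 20 min at 37 °C with TNFα 10 ng/ml. Tubes held 10^6 cells and were equilibrated 5 min at 37 °C before galectin was added. Chemiluminescence was recorded continuously. Extracellular superoxide was read with HRP (4 units) plus isoluminol (6 × 10^-5 M). Intracellular ROS was read with SOD (50 units), catalase (2000 units) and luminol (2 × 10^-5 M). Peak responses were normalized to the parallel 3.5 μM wild-type peak.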

neutrophils [4] = assay: Galectin binding to neutrophils; format: cell-based, human; conditions: FITC-labeled galectin 40 μg/ml
In short: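 Human blood neutrophils from buffy coats (dextran sedimentation, Ficoll-Paque) were pretreated at 37 °C with or without TNFα, or held at 4 °C without it. They were then incubated 1 h at 4 or 37 °C with FITC-galectin (40 μg/ml) and washed twice in PBS/0.02% NaN3/EDTA. Flow cytometry gave geometric mean fluorescence from three neutrophil batches (mean, S.E.), with paired one-tailed t tests.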

[5] = cited from earlier work
neutrophils [6] = conditions: cited from earlier work
MDCK cells = conditions: EGFP fusion protein in MDCK cells; cited from earlier work
Shigella bacteria = conditions: cited from earlier work
[7] = cited from earlier work; remark: listed apart in the source
[8] = cited from earlier work; remark: listed apart in the source
[9] = compared with human galectin-3; cited from earlier work

Molecule: A146Q: Human galectin-3 point mutant in site B, Ala-146 to Gln
Affinity for glycans with GalNAcα in site B on the array ([1]; but not those with Galα (blood group B type)): selective loss of affinity
Affinity for 3-sialylated galactosides (Fluorescence anisotropy): slightly reduced affinity
Affinity for GlcNAcβ1–3-substituted galactosides (Fluorescence anisotropy): retained affinity, albeit lower

Molecule: G182A: Human galectin-3 point mutant near site C, Gly-182 to Ala
Binding to Galβ1–3GlcNAc containing glycans on the array ([1]; relative to wild type): preferentially, although not exclusively, lost binding
Entry into vesicles (SKBR3 cells): much fewer in number per cell
Intracellular anti-apoptotic effect [2]: lost
Induction of a shift from N-Ras to K-Ras activation [3]: lost

Molecule: K176L/N180T: Human galectin-3 double mutant obtained by a mistake in primer design
Affinity for some of the longer GlcNAcβ-extended galactosides (Fluorescence anisotropy; compared with K176L): slightly increased affinity
Concentration inducing significant neutrophil activation (TNFα-primed neutrophils; TNFα-primed neutrophils): ≤ 0.2 µM
Activation of primed neutrophils (release of oxygen radicals) (TNFα-primed neutrophils): clearly increased potency

Molecule: R186I: Human galectin-3 mutant replacing Arg-186 with Ile, as found in galectin-8N
Glycans bound on the array (overall) [1]: bound a few more glycans
Background binding, maximum ([1]; remaining 227 glycans not expected to bind galectins): 2674 RFU
Binding to glycans where LacNAc or Galβ1–3GlcNAc is likely in site C-D (Fluorescence anisotropy): lost binding
Affinity for glycans with Lac in site C-D (Fluorescence anisotropy; relative to wild type): retained reduced affinity

B1: Mouse galectin-3: Recombinant mouse galectin-3 orthologue (protein, UniProt P16110 2-264, looked up)
Galectin-3: ADSFSLNDALAGSGNPNPQGYPGAWGNQPGAGGYPGAAYPGAYPGQAPPGAYPGQAPPGAYPGQAPPSAYPGPTAPGAYPGPTAPGAYPGQPAPGAFPGQPGAPGAYPQCSGGYPAAGPYGVPAGPLTVPYDLPLPGGVMPRMLITIMGTVKPNANRIVLDFRRGNDVAFHFNPRFNENNRRVIVCNTKQDNNWGKEERQSAFPFESGKPFKIQVLVEADHFKVAVNDAHLLQYNHRMKNLREISQLGISGDITLTSANHAMI
Affinity for GlcNAcβ1–3-substituted galactosides (Fluorescence anisotropy): lower affinity for all the saccharide probes tested and most significantly for the ones extended by GlcNAcβ
Affinity for all the saccharide probes tested (Fluorescence anisotropy; relative to human galectin-3): lower affinity

B2: Rat galectin-3: Rat galectin-3 orthologue, not available for study here; literature data (protein, UniProt P08699 2-262, looked up)
Galectin-3: ADGFSLNDALAGSGNPNPQGWPGAWGNQPGAGGYPGASYPGAYPGQAPPGGYPGQAPPSAYPGPTGPSAYPGPTAPGAYPGPTAPGAFPGQPGGPGAYPSAPGAYPSAPGAYPATGPFGAPTGPLTVPYDMPLPGGVMPRMLITIIGTVKPNANSITLNFKKGNDIAFHFNPRFNENNRRVIVCNTKQDNNWGREERQSAFPFESGKPFKIQVLVEADHFKVAVNDVHLLQYNHRMKNLREISQLGIIGDITLTSASHAMI
Lower affinity for NeuAcα2–3Lac [9]: ~5 fold

Now from value to molecule, other results behind:

Affinity for sialylated (and sulfated) galactosides on the array ([1]; relative to wild type): lost affinity
Molecule: K176L: Human galectin-3 point mutant in site B, Lys-176 to Leu
Affinity for 3-sialylated galactosides (Fluorescence anisotropy): lost affinity
Affinity for GlcNAcβ1–3-substituted galactosides (Fluorescence anisotropy): significantly better than wild type galectin-3
Activation of primed neutrophils (release of oxygen radicals) (TNFα-primed neutrophils): clearly increased potency
Binding to primed and non-primed neutrophils (neutrophils [4]): about equally well
Increase in binding after TNFα priming (neutrophils [4]): 30–50%

Affinity for sialylated (and sulfated) galactosides on the array ([1]; relative to wild type): lost affinity
Molecule: R144S: Human galectin-3 point mutant in site B, Arg-144 to Ser
Affinity for the GalNAcα extended galactoside (Fluorescence anisotropy; probe 5 (A-tetrasaccharide), relative to wild type): increased affinity
Affinity for 3-sialylated galactosides (Fluorescence anisotropy): lost affinity
Affinity for GlcNAcβ1–3-substituted galactosides (Fluorescence anisotropy): lost affinity

Glycans bound on the array (overall) [1]: bound only one glycan
Binding to glycans where LacNAc or Galβ1–3GlcNAc is likely in site C-D (Fluorescence anisotropy): lost binding
Molecule: R186S: Human galectin-3 mutant replacing Arg-186 with Ser (site D)
Affinity for glycans with Lac in site C-D (Fluorescence anisotropy; relative to wild type): retained reduced affinity
Binding to primed and non-primed neutrophils (neutrophils [4]): did not bind any of the neutrophil preparations
Entry into vesicles (SKBR3 cells): not visible in vesicles
Ability to bind human serum glycoproteins [5]: completely lost the ability to bind human serum glycoproteins
Ability to promote the phagocytosis of apoptotic cells by neutrophils (neutrophils [6]): lost
Vesicle entry and apical targeting of glycoproteins (MDCK cells): did not enter vesicles and did not direct apical targeting of glycoproteins
Accumulation around invading Shigella bacteria (Shigella bacteria): did not accumulate around invading Shigella bacteria

Binding of galactosides with 3-linked N-glycoloyl neuraminic acid (NeuGc) ([1]; compared with NeuAc): equally well
Glycans bound on the array ([1]; glycans with a LacNAc available for binding in site C-D): 45 of 94
Glycans bound on the array ([1]; glycans with available Galβ1–3GlcNAc): 15 of 36
Glycans bound on the array ([1]; glycans with only Galβ1–3GalNAc available): did not bind at all
Glycans bound on the array ([1]; glycans with only lactose available): 6 of 24
Molecule: wild type galectin-3: Recombinant human galectin-3 produced in E. coli; expressed as EGFP fusion in SKBR3 cells
Binding to primed and non-primed neutrophils (neutrophils [4]): about equally well
Increase in binding after TNFα priming (neutrophils [4]): 30–50%
Entry into vesicles (SKBR3 cells): entered vesicles in some of the cells
Cells with dots (galectin containing vesicles) (SKBR3 cells; depending on how confluent the cells were): 15–30 % of cells
Enhancement of binding affinity by addition of GalNAcα1–3 or Galα1–3 [7]: 10–25 fold
Affinity for Galβ1–3GalNAc lower than for LacNAc [8]: 10–50 fold
